Results as given in ChEMBL document CHEMBL2086351, “Α-aryl-N-alkyl nitrones, as potential agents for stroke treatment: synthesis, theoretical calculations, antioxidant, anti-inflammatory, neuroprotective, and brain-blood barrier permeability properties” (J Med Chem, 2012).
The source made the active and inactive calls. No cut-off for these calls is given here.

What was measured:
[1] = Antioxidant activity assessed as inhibition of AAPH-induced lipid peroxidation at 0.1 mM by UV spectrophotometric analysis; format: functional
[2] = Antioxidant activity against AAPH-induced lipid peroxidation assessed as induction time of inhibition at 0.1 mM; format: functional
[3] = Antioxidant activity assessed as superoxide anion radical scavenging activity at 0.1 mM after 10 mins by tetrazolium dye assay; format: functional
In short: (§1)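 Tested in vitro at 0.1 mM. The hydroxyl radical line measures competition with DMSO for hydroxyl radicals. Superoxide was generated at pH 7.4 and read as nitroblue tetrazolium reduction to formazan at 560 nm. LOX inhibition was measured by UV absorbance enzyme assay with plant lipoxygenase.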

[4] = molecular target: Lipoxygenase (Glycine max) (UniProt Q39829); experiment: Inhibition of soybean lipoxygenase assessed as conversion of sodium linoleate to 13-hydroperoxylinoleic acid at 0.1 mM by competitive inhibition assay; in short: as §1
[5] = Induction of NO release in phosphate buffer at pH 7.4 at 0.1 mM by Griess assay in presence of L-cysteine; format: physicochemical; settings: pH 7.4, 100 µM
In short: (§2)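 Compounds at 100 μM final were dissolved in phosphate buffer pH 7.4 containing L-cysteine. Released NO was measured. Where indicated, 1 mM cysteine and a nitrate reductase/NADPH system were used. Sodium nitroprusside served as reference.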

[6] = Induction of NO release in phosphate buffer at pH 7.4 assessed as nitrite level at 0.1 mM by nitrate reductase/NADPH based Griess assay in presence of L-cysteine; format: physicochemical; settings: pH 7.4, 100 µM; in short: as §2
[7] = Neuroprotective activity in Sprague-Dawley rat primary cortical neurons assessed as reversal of oxygen-glucose deprivation-induced neuronal damage treated 4 hrs after OGD challenge measured after 24 hrs MTT assay; format: functional, cell-based; settings: Cerebral cortex neuron
In short: (§3)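 Primary cerebral cortex neurons, cultured 6–8 days, underwent 4 h oxygen–glucose deprivation. Compounds (0.1 μM–10 mM range) were added at the start of a 24 h reperfusion. Viability was read by MTT with untreated control as 100%. Neuroprotection = % recovery from the reperfusion-only value (0%) to control (100%). Three to five independent experiments; mean ± SEM.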

[8] = Antioxidant activity assessed as Fe3+/ascorbic acid-induced hydroxyl radical scavenging activity at 0.1 mM after 30 mins; format: functional; in short: as §1
[9] = test system: Radical scavenging activity; experiment: Antioxidant activity assessed as DPPH radical scavenging activity at 0.5 mM after 2 hrs by spectrophotometric analysis; format: functional
In short: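 DPPH radical test, measuring initial absorbance and absorbance after reaction spectrophotometrically.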

[10] = Neuroprotective activity in Sprague-Dawley rat primary cortical neurons assessed as reversal of oxygen-glucose deprivation-induced neuronal damage at 100 uM by treated 4 hrs after OGD challenge measured after 24 hrs MTT assay relative to control; format: functional, cell-based; settings: Cerebral cortex neuron; in short: as §3
[11] = Neuroprotective activity in Sprague-Dawley rat primary cortical neurons assessed as reversal of oxygen-glucose deprivation-induced neuronal damage at 10 uM by treated 4 hrs after OGD challenge measured after 24 hrs MTT assay relative to control; format: functional, cell-based; settings: Cerebral cortex neuron; in short: as §3
[12] = Neuroprotective activity in Sprague-Dawley rat primary cortical neurons assessed as reversal of oxygen-glucose deprivation-induced neuronal damage at 10 uM by treated 4 hrs after OGD challenge measured after 24 hrs by LDH release assay relative to control; format: functional, Cerebral cortex neuron
In short: (§4)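 Primary cortical neurons, cultured 6–8 days, underwent 4 h oxygen–glucose deprivation followed by 24 h reperfusion. Compounds (1–250 μM) were added at reperfusion. Necrotic death was read as LDH release, normalized to untreated reperfusion cells as 100%. Four independent experiments; mean ± SEM; one-way ANOVA with Holm–Sidak post test.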

[13] = Neuroprotective activity in Sprague-Dawley rat primary cortical neurons assessed as reversal of oxygen-glucose deprivation-induced neuronal damage at 100 uM by treated 4 hrs after OGD challenge measured after 24 hrs by LDH release assay relative to control; format: functional, Cerebral cortex neuron; in short: as §4
Mus musculus = experiment: Neuroprotective activity in NMRI mouse assessed as protection against tert-butyl hydroperoxide-mediated lethality at 150 mg/kg, ip administered 30 mins before t-BHP challenge measured after 1 to 24 hrs; format: functional; settings: route intraperitoneal
[14] = Neuroprotective activity in Sprague-Dawley rat primary cortical neurons assessed as reversal of oxygen-glucose deprivation-induced neuronal damage at 250 uM by treated 4 hrs after OGD challenge measured after 24 hrs by LDH release assay relative to control; format: functional, Cerebral cortex neuron; in short: as §4
[15] = Neuroprotective activity in Sprague-Dawley rat primary cortical neurons assessed as reversal of oxygen-glucose deprivation-induced neuronal damage at 1 uM by treated 4 hrs after OGD challenge measured after 24 hrs by LDH release assay relative to control; format: functional, Cerebral cortex neuron; in short: as §4
[16] = Permeability of the compound at pH 7.4 by PAMPA; format: ADME; settings: read-out: permeability
In short: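 PAMPA-BBB method of Di et al. (passive blood–brain barrier permeation). Effective permeability is reported as Pe in 10−6 cm s−1.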

Structure (SMILES) | inhibition [1] | TIME [2] | Activity [3] | inhibition [4] | Activity [5] | Activity [6] | Activity [7] | Activity [8] | Activity [9] | Activity [10] | Activity [11] | Activity [12] | Activity [13] | Activity (Mus musculus) | Activity [14] | Activity [15] | Papp [16]
COc1cc(/C=[N+](/C)[O-])ccc1O | 90% | 0.3 h | 11% | 59% | 7% | 8% | inactive | – | – | – | – | – | – | – | – | – | –
CC(Cc1ccc(O)c(O)c1)C(C)Cc1ccc(O)c(O)c1 (stereo unspecified) | – | – | – | 40% | – | – | – | – | – | – | – | – | – | – | – | – | –
COc1cc(Br)c(/C=[N+](\[O-])Cc2ccccc2)cc1OC | inactive | 0.895 h | 16% | 21% | 1% | 1% | – | – | – | – | – | – | – | – | – | – | –
[O-]/[N+](=C\c1ccccc1)Cc1ccccc1 | 74% | 0.42 h | 24% | – | – | – | – | 97% | – | – | – | – | – | – | – | – | –
CC(C)(C)/[N+]([O-])=C/c1c[nH]c2ccccc12 | 57% | 0.36 h | 15% | 42% | 3% | 4.5% | – | 59% | – | – | – | – | – | – | – | – | –
COc1cc(/C=[N+](\[O-])Cc2ccccc2)c(Br)cc1O | 87% | 0.697 h | 3% | 24% | 5% | 6% | – | 78% | – | – | – | – | – | – | – | – | –
Cc1ccc2nc(Cl)c(/C=[N+](\[O-])Cc3ccccc3)cc2c1 | 37% | 1.3 h | 23% | inactive | – | – | – | 95% | 42.3% | 105% | 75.7% | 63.01% | 66.82% | 72% | – | – | –
COc1cc(Br)c(/C=[N+](\[O-])C(C)(C)C)cc1O | 67% | 0.12 h | 11% | – | 2% | 3% | – | 72% | – | – | – | – | – | – | – | – | –
CC(C)(C)/[N+]([O-])=C/c1ccc(Br)o1 | – | 0 h | – | 39% | – | – | – | 95% | 0% | – | – | – | – | 37% | 96.26% | – | –
O=C(O)/C=C/c1ccc(O)c(O)c1 | – | – | 15% | – | – | – | – | – | – | – | – | – | – | – | – | – | –
CC(C)(C)/[N+]([O-])=C/c1ccc(OCCCO[N+](=O)[O-])cc1 | 49% | 0.783 h | 2% | 57% | – | – | – | 54% | 0.4% | – | – | – | 55.57% | 30% | – | – | –
C[N+](C)(C)CCOP(=O)(O)OP(=O)([O-])OC[C@H]1O[C@@H](n2ccc(N)nc2=O)[C@H](O)[C@@H]1O [CITICOLINE] | – | – | – | – | – | – | – | – | – | 53.2% | 87.4% | – | 61.26% | – | 84.64% | – | –
CC(C)(C)/[N+]([O-])=C/c1ccc(OCCO[N+](=O)[O-])cc1 | – | 0 h | 19% | 19% | – | – | – | 98% | 0.6% | – | – | – | – | 18% | 79.21% | – | –
[O-]/[N+](=C\c1ccc(Br)o1)Cc1ccccc1 | – | 0 h | – | 17% | – | – | – | – | 8.6% | – | – | 114.17% | – | 42% | – | 61.87% | –
CC(C)(C)c1cc(/C=[N+](\[O-])C(C)(C)C)cc(C(C)(C)C)c1O | 9% | 0.29 h | – | inactive | – | – | – | – | 78.6% | – | – | – | – | 80% | – | – | –
O=[N+]([O-])OCCOc1ccc(/C=[N+](\[O-])Cc2ccccc2)cc1 | 64% | 0.767 h | – | 21% | – | – | – | 100% | – | – | – | – | – | 22% | – | 47.48% | 16.8 ×10⁻⁶ cm/s
CC(C)(C)/[N+]([O-])=C/c1cccnc1Cl | 37% | 0.497 h | 5% | 59% | 2% | 4% | – | 30% | – | – | – | – | – | – | – | – | –
COc1cc(/C=[N+](\[O-])Cc2ccccc2)ccc1O | 90% | 1.47 h | – | – | 9% | 10% | inactive | 52% | – | – | – | – | – | – | – | – | –
COc1cc(Br)c(/C=[N+](\[O-])Cc2ccccc2)cc1O | 89% | 1.41 h | 6% | – | 2% | 2% | inactive | – | – | – | – | – | – | – | – | – | –
COc1ccc2c(c1)cc(/C=[N+](\[O-])C(C)(C)C)n2C | 80% | 0.73 h | 5% | 31% | 3% | 5% | – | 79.5% | – | – | – | – | – | – | – | – | –
Cc1c(C)c2c(c(C)c1O)CCC(C)(C(=O)O)O2 (stereo unspecified) | 63% | 1.03 h | – | – | – | – | – | 73% | – | – | – | – | – | – | – | – | –
O=[N+]([O-])OCCCOc1ccc(/C=[N+](\[O-])Cc2ccccc2)cc1 | 81% | 0.61 h | – | 30% | – | – | – | 98% | – | 83% | 77.6% | 45.37% | – | 31% | – | – | 22 ×10⁻⁶ cm/s
CC(C)(C)c1cc(/C=[N+](\[O-])Cc2ccccc2)cc(C(C)(C)C)c1O | 61% | 1.38 h | 8% | inactive | – | – | – | 77% | 81.9% | – | – | – | 53.8% | 82% | 56.95% | – | –
COc1cc(Br)c(/C=[N+](\[O-])C(C)(C)C)cc1OC | 47% | 0.00867 h | 15% | – | 1% | 2% | – | 90% | – | – | – | – | – | – | – | – | –
